# Measurements collected from several papers.
# Compare with care: the assays were run in different laboratories.
# Organism: Human immunodeficiency virus 1
# Effect on: viral replication
SMILES,test,system,conditions,quantity,value
CC(C)CN(C[C@@H](O)[C@H](Cc1ccccc1)NC(=O)O[C@H]1CCO[C@H]2OCC[C@H]21)S(=O)(=O)c1ccc(B(O)O)cc1,inhibitor,MT2,,IC50,120 nM
Cc1cn([C@H]2C[C@H](N=[N+]=[N-])[C@@H](CO)O2)c(=O)[nH]c1=O,,human PBMC,clinical isolate,IC90,> 1000 nM
Cc1c(O)cccc1C(=O)N[C@@H](CSc1ccccc1)[C@H](O)CN1C[C@H]2CCCC[C@H]2C[C@H]1C(=O)NC(C)(C)C,,human PBMC,,IC50,12 nM
CC(C)CN(C[C@@H](O)[C@H](Cc1ccccc1)NC(=O)O[C@H]1CCO[C@H]2OCC[C@H]21)S(=O)(=O)c1ccc(C(=O)O)cc1,inhibitor,MT2,,IC50,> 1000 nM
CC(C)c1nc(CN(C)C(=O)N[C@H](C(=O)N[C@@H](Cc2ccccc2)C[C@H](O)[C@H](Cc2ccccc2)NC(=O)OCc2cncs2)C(C)C)cs1,inhibitor,human PBMC,clinical isolate,IC90,92.3 nM
CC(C)CN(C[C@@H](O)[C@H](Cc1ccccc1)NC(=O)O[C@H]1CO[C@H]2OCC[C@H]21)S(=O)(=O)c1ccc(N)cc1,,MT2,,IC50,3.3 nM
Cc1cccc(C)c1OCC(=O)N[C@@H](Cc1ccccc1)[C@@H](O)C[C@H](Cc1ccccc1)NC(=O)[C@H](C(C)C)N1CCCNC1=O,,MT4,,IC50,13 nM
CSCC[C@H](NC(C)=O)C(=O)N[C@@H](CC(C)C)C(=O)N[C@@H](CCCNC(=N)N)C(=O)N[C@@H](Cc1c[nH]c2ccccc12)C(=O)N[C@@H](CO)C(=O)N[C@@H](CCCNC(=N)N)C(=O)N[C@@H](CCCCN)C(=O)N[C@@H](CC(C)C)C(=O)N1CCC[C@H]1C(=O)N[C@@H](CS)C(=O)N[C@H](C(=O)N[C@@H](CO)C(=O)O)C(C)C,inhibitor,TZM-bl,,IC50,> 10000 nM
C[C@@H](O[C@H]1OCCN(Cc2n[nH]c(=O)[nH]2)[C@H]1c1ccc(F)cc1)c1cc(C(F)(F)F)cc(C(F)(F)F)c1,inhibitor,human PBMC,clinical isolate,IC50,6370 nM
COc1ccccc1NC(=O)c1ccccc1Cl,,MT4,,IC50,> 50000 nM
CC(C)CN(C[C@@H](O)[C@H](Cc1ccccc1)NC(=O)O[C@H]1CO[C@H]2OCC[C@H]21)S(=O)(=O)c1ccc(B(O)O)cc1,,MT4,,IC50,48.9 nM
CC(C)Nc1cccnc1N1CCN(C(=O)c2cc3cc(NS(C)(=O)=O)ccc3[nH]2)CC1,inhibitor,human PBMC,clinical isolate,IC50,30.6 nM
